From publication PMC10644204 (Pharmacology Research & Perspectives, 2023)
Values joined by “and” are separate entries in the source; they are usually repeats but may differ in a detail not shown here. Identical values can stand only once.

Tests used:
HIV‐1 = details: GSK'254 200 mg QD, treatment-naive people living with HIV-1, phase IIa; cited from earlier work
[1] = Plasma pharmacokinetics, part 2 main QTc study; format: in vivo, human; details: for Cτ, geometric mean (%CVb): moderate-fat meal, Day 7, n = 40
Outline: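 Moderate-fat meal 30 min before each dose. Plasma sampled predose on Days 1, 5, 6 and 7, and on Day 7 at 0.5–24 h postdose. Test compound assayed by validated UHPLC-MS/MS (3.00–1000 ng mL−1).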

healthy participants [2] = experiment: Concentration-QTc analysis; format: in vivo, human
Outline: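 Part 2: 12-lead ECGs extracted from continuous Holter recordings at baseline (Day −1; −45, −30, −15 min predose Day 1) and on Day 7 predose and 0.5–24 h postdose. ECGs taken before PK blood draws. QTcF by Fridericia. Mixed-effects model of ΔQTcF on plasma test compound concentration, with centred baseline QTcF, treatment and time fixed, and per-participant random slope and intercept.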

healthy participants [3] = experiment: Safety assessments; format: in vivo, human
Outline: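 Part 2 healthy participants confined from Day −2 of period 1 to Day 9 of period 4. […] AEs monitored throughout, recording duration, severity, causality and outcome, alongside safety ECGs, laboratory tests, physical examination and vital signs.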

[4] = part 2, GSK'254 100 mg (N = 40)
[5] = part 2, GSK'254 500 mg (N = 40)

C=C(C)[C@@H]1CC[C@]2(NCCN3CCS(=O)(=O)CC3)CC[C@]3(C)[C@H](CC[C@@H]4[C@@]5(C)CC=C(C6=CC[C@@](CF)(C(=O)O)CC6)C(C)(C)[C@@H]5CC[C@]43C)[C@@H]12 [GSK'254]
Mean reduction from baseline in HIV-1 RNA (HIV‐1): 2 log10 copies/mL
AUC ([1]; human, plasma, oral, 100 mg): 13800 ng·h/mL
AUC ([1]; human, plasma, oral, 500 mg): 67500 ng·h/mL
Cmax ([1]; human, plasma, oral, 500 mg): 4260 ng/mL
Cτ, geometric mean (%CVb) ([1]; part 2, GSK'254 100 mg QD 7 days): 460 ng mL^−1 and 460 (40.3) ng mL^−1
Cτ, geometric mean (%CVb) ([1]; part 2, GSK'254 500 mg QD 7 days): 2140 ng mL^−1 and 2140 (46.6) ng mL^−1
Geometric mean steady-state exposure values with GSK'254 500 mg relative to GSK'254 100 mg ([1]; part 2, QD 7 days): ~ 5 fold
Treatment effect-specific intercept of the concentration-QTc model (healthy participants [2]; Day 7): 0.61 ms
Model-predicted ΔΔQTcF at geometric mean GSK'254 Cmax (healthy participants [2]; GSK'254 100 mg): 2.72 ms
Model-predicted ΔΔQTcF at geometric mean GSK'254 Cmax (healthy participants [2]; GSK'254 500 mg): 11.49 ms
Estimated population slope of the concentration-QTc model (healthy participants [2]; ΔΔQTcF vs GSK'254 plasma concentration, Day 7): 0.0025 ms per ng mL^−1
Tolerability (healthy participants [3]; both GSK'254 doses, short-term administration, all AEs mild in intensity): generally well tolerated
AE: Abdominal pain (healthy participants [3]; [4]): 0 n (%)
AE: Acne (healthy participants [3]; [4]): 2 (5) n (%)
AE: Diarrhea (healthy participants [3]; [4]): 0 n (%)
AE: Gastrointestinal disorders (healthy participants [3]; [4]): 1 (3) n (%)
AE: General disorders and administration site conditions (healthy participants [3]; [4]): 0 n (%)
AE: Immune system disorders (healthy participants [3]; [4]): 0 n (%)
AE: Infections and infestations (healthy participants [3]; [4]): 0 n (%)
AE: Maculopapular rash (healthy participants [3]; [4]): 1 (3) n (%)
AE: Medical device site dermatitis (healthy participants [3]; [4]): 0 n (%)
AE: Nausea (healthy participants [3]; [4]): 0 n (%)
AE: Nervous system disorders (healthy participants [3]; [4]): 0 n (%)
AE: Renal and urinary disorders (healthy participants [3]; [4]): 0 n (%)
AE: Reproductive system and breast disorders (healthy participants [3]; [4]): 0 n (%)
AE: Respiratory, thoracic, and mediastinal disorders (healthy participants [3]; [4]): 1 (3) n (%)
AE: Skin and subcutaneous tissue disorders (healthy participants [3]; [4]): 3 (8) n (%)
AE: Vessel puncture site pain (healthy participants [3]; [4]): 0 n (%)
Any AE (healthy participants [3]; [4]): 5 (13) n (%)
Any drug-related AE (healthy participants [3]; [4]): 2 n (%) and 2 (5) n (%)
Drug-related AE: Abdominal pain (healthy participants [3]; [4]): 0 n (%)
Drug-related AE: Acne (healthy participants [3]; [4]): 2 (5) n (%)
Drug-related AE: Diarrhea (healthy participants [3]; [4]): 0 n (%)
Drug-related AE: Fatigue (healthy participants [3]; [4]): 0 n (%)
Drug-related AE: Gastrointestinal disorders (healthy participants [3]; [4]): 0 n (%)
Drug-related AE: General disorders and administration site conditions (healthy participants [3]; [4]): 0 n (%)
Drug-related AE: Maculopapular rash (healthy participants [3]; [4]): 0 n (%)
Drug-related AE: Nausea (healthy participants [3]; [4]): 0 n (%)
Drug-related AE: Pruritus (healthy participants [3]; [4]): 1 (3) n (%)
Drug-related AE: Renal and urinary disorders (healthy participants [3]; [4]): 0 n (%)
Drug-related AE: Skin and subcutaneous tissue disorders (healthy participants [3]; [4]): 2 (5) n (%)
Drug-related AE: Urinary hesitation (healthy participants [3]; [4]): 0 n (%)
AE: Abdominal pain (healthy participants [3]; [5]): 1 (3) n (%)
AE: Acne (healthy participants [3]; [5]): 0 n (%)
AE: Diarrhea (healthy participants [3]; [5]): 6 n (%) and 6 (15) n (%)
AE: Gastrointestinal disorders (healthy participants [3]; [5]): 7 (18) n (%)
AE: General disorders and administration site conditions (healthy participants [3]; [5]): 3 (8) n (%)
AE: Immune system disorders (healthy participants [3]; [5]): 0 n (%)
AE: Infections and infestations (healthy participants [3]; [5]): 1 (3) n (%)
AE: Maculopapular rash (healthy participants [3]; [5]): 1 (3) n (%)
AE: Medical device site dermatitis (healthy participants [3]; [5]): 2 (5) n (%)
AE: Nausea (healthy participants [3]; [5]): 2 (5) n (%)
AE: Nervous system disorders (healthy participants [3]; [5]): 1 (3) n (%)
AE: Renal and urinary disorders (healthy participants [3]; [5]): 0 n (%)
AE: Reproductive system and breast disorders (healthy participants [3]; [5]): 0 n (%)
AE: Respiratory, thoracic, and mediastinal disorders (healthy participants [3]; [5]): 0 n (%)
AE: Skin and subcutaneous tissue disorders (healthy participants [3]; [5]): 2 (5) n (%)
AE: Vessel puncture site pain (healthy participants [3]; [5]): 0 n (%)
Any AE (healthy participants [3]; [5]): 10 (25) n (%)
Any drug-related AE (healthy participants [3]; [5]): 7 n (%) and 7 (18) n (%)
Drug-related AE: Abdominal pain (healthy participants [3]; [5]): 1 (3) n (%)
Drug-related AE: Acne (healthy participants [3]; [5]): 0 n (%)
